Measurements from the RNAGym collection of RNA variant scans (doi:10.1126/science.aae0568).
Fewer inactive variants are shown than the library holds.

B1: tRNA (parent)
chain: GUUCCGUUGGCGUAAUGGUAACGCGUCUCCCUCCUAAGGAGAAGACUGCGGGUUCGAGUCCCGUACGGAACG

Variants of: B1
Assay: yeast fitness relative to wild type (ratio to wild type); higher = fitter; tRNA-Arg(CCU), competitive growth, 37 C, YPD
Procedure, shortened: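 The tRNA-Arg(CCU) gene variants were made by chemical synthesis with a 3% per-site mutation rate at 69 sites and inserted at the native genomic locus of Saccharomyces cerevisiae. After pooling, the strains were competed in YPD at 37°C for 24 hours in six parallel replicates. Gene amplicons from the start population and each end population were read by 100-nucleotide paired-end sequencing, and Darwinian fitness relative to wild type was taken from genotype frequency changes. Genotypes needed ≥ 100 starting reads, and estimates < 0.5 were set to 0.5.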

U2C C24G C34U C49A and U2A U32C C33A G51C G68A cannot be ordered by yeast fitness: no more than 0.5 for the first, no more than 0.5 for the second.

U2A U13C U19G C22U C31U A40U G67A and U2C A14G C22A C27A C29U A42C cannot be ordered by yeast fitness: no more than 0.5 for the first, no more than 0.5 for the second.

U2C A20U A45G and U2C A42G C61G cannot be ordered by yeast fitness: no more than 0.5 for the first, no more than 0.5 for the second.

Going from U2C A15G to U2C C31G C62A, the yeast fitness falls from 0.91 to 0.532.

First: U2C C31G G58A C61G U64G A69C
Second: U2C C24G
The yeast fitness of the first is lower: no more than 0.5 for the first, 0.946 for the second.

Going from U2A U13A C29U U35A C60U to U2C C27G U28A A43U, the yeast fitness rises from no more than 0.5 to 0.629.

First: U2C A14G G48C
Second: U2A U28C G39A C62U A65U
The yeast fitness of the first is higher: 0.709 for the first, no more than 0.5 for the second.

Compared with U2C A40C G48A, U2A U16G A70C is higher in yeast fitness: 0.751 for the first, 0.835 for the second.

U2C A14G A57C A69U and U2C C29U A37G A57G cannot be ordered by yeast fitness: no more than 0.5 for the first, no more than 0.5 for the second.

Going from U2A U16C C30A C61G to U2C A45G, the yeast fitness rises from no more than 0.5 to 0.883.

Compared with U2C A45C, U2C C34U C46A is lower in yeast fitness: 1.01 for the first, no more than 0.5 for the second.

Compared with U2C C27A, U2C A37G G68C is lower in yeast fitness: 0.749 for the first, no more than 0.5 for the second.

U2C C24U C29U C30A A69U and U2C C5U C27G U28A A43U cannot be ordered by yeast fitness: no more than 0.5 for the first, no more than 0.5 for the second.

Going from U2C A69U to U2C A69C, the yeast fitness falls from 0.96 to 0.872.

First: U2C C4U C34A A65C C66G
Second: U2C C4A
The yeast fitness of the first is lower: 0.583 for the first, 0.877 for the second.

Compared with U2C C4G, U2A U13A C24A A45C is lower in yeast fitness: 0.965 for the first, no more than 0.5 for the second.

Compared with U2A U54A A65U, U2C C5G C46U G58A is higher in yeast fitness: no more than 0.5 for the first, 0.611 for the second.

U2C A14C A15G U16A and U2C C31G G58A cannot be ordered by yeast fitness: no more than 0.5 for the first, no more than 0.5 for the second.

U2C A15U A37G and U2A U32A G67A cannot be ordered by yeast fitness: no more than 0.5 for the first, no more than 0.5 for the second.

Compared with U2C C31U A57U, U2C C4U C31A C33U G56C is lower in yeast fitness: 0.535 for the first, no more than 0.5 for the second.

U2C C24U U26A U28G U54G and U2C C4A C60A C62U cannot be ordered by yeast fitness: no more than 0.5 for the first, no more than 0.5 for the second.

Compared with U2C A15C A20C A65U, U2A U54A is higher in yeast fitness: 0.52 for the first, 0.613 for the second.

U2C A20U A40U C62A C66A and U2A U13A A14C C33U cannot be ordered by yeast fitness: no more than 0.5 for the first, no more than 0.5 for the second.

Going from U2C C4U G48A to U2C A15C G23C C31A, the yeast fitness falls from 0.538 to no more than 0.5.

Compared with U2A U35C, U2A U8G C33G G38A is lower in yeast fitness: 0.875 for the first, no more than 0.5 for the second.

U2C C24G A36G A42U A45U and U2C C33G C34U C49U cannot be ordered by yeast fitness: no more than 0.5 for the first, no more than 0.5 for the second.

Compared with U2C C5G G9A A15U, U2C C5U C11G U19A C30U G58A is lower in yeast fitness: 0.539 for the first, no more than 0.5 for the second.

U2C A45G C49G and U2C C29U C62U A70U cannot be ordered by yeast fitness: no more than 0.5 for the first, no more than 0.5 for the second.

Going from U2C C5G G44A C46A G52A C66U to U2A U26G, the yeast fitness rises from no more than 0.5 to 0.821.

Compared with U2A U26C, U2C C27A C62A is lower in yeast fitness: 0.934 for the first, 0.641 for the second.

Going from U2A U7C G25A A36C C60A C62G to U2C C24G C46U A70U, the yeast fitness rises from 0.524 to 0.537.

U2C A15U A20U C27U C61G and U2C C4G G6C G18A C24U C27A U35C G41A U47C cannot be ordered by yeast fitness: no more than 0.5 for the first, no more than 0.5 for the second.

First: U2C C30U A36C A45U G50C
Second: U2C C24U U59C
The yeast fitness of the first is lower: no more than 0.5 for the first, 0.537 for the second.

Compared with U2C A36C G39A A57U, U2C A40U G58C is higher in yeast fitness: 0.539 for the first, 0.705 for the second.

Compared with U2A U16C C30A A69C, U2C C11A U32C is lower in yeast fitness: 0.544 for the first, no more than 0.5 for the second.

First: U2A U32C
Second: U2C C30U C33U G63C
The yeast fitness of the first is higher: 0.954 for the first, no more than 0.5 for the second.

Compared with U2C A15G G44A G50C A70G, U2C C22U A40U is higher in yeast fitness: no more than 0.5 for the first, 0.574 for the second.

U2C A42C U54A G67C A69U and U2A U13G A14G U28A A36U A45U A57G cannot be ordered by yeast fitness: no more than 0.5 for the first, no more than 0.5 for the second.

First: U2A U19A
Second: U2C A36G
The yeast fitness of the first is higher: 0.931 for the first, 0.907 for the second.

First: U2C A36U
Second: U2C A36C
The yeast fitness of the first is higher: 0.682 for the first, 0.543 for the second.

U2A U13A A14C C33U G52C and U2C A20G C27G A37C G38C A43G C55A cannot be ordered by yeast fitness: no more than 0.5 for the first, no more than 0.5 for the second.

With U2A U59C the yeast fitness was 0.995.
